Measurements published in paper PMC4028361 (Immunity, 2014).
Like-named read-outs stand apart in the source and are kept apart here.

What was measured:
[1] = molecular target: BTN3A1 B30.2 charge reversal mutant (H378D, K393D, R412E, R418E, R469E) (Homo sapiens, UniProt O00481, H408D/K423D/R442E/R448E/R499E); assay: Isothermal titration calorimetry, B30.2 charge reversal mutant; type: binding; details: ITC; 25μM protein in cell, 500μM pAg in syringe
[2] = molecular target: G115 Vγ9Vδ2 TCR / BTN3A1 extracellular domain (Homo sapiens, UniProt O00481); type: binding; details: SPR; 1mM cHDMAPP co-injected
Chain of G115 Vγ9Vδ2 TCR / BTN3A1 extracellular domain (O00481 30-254): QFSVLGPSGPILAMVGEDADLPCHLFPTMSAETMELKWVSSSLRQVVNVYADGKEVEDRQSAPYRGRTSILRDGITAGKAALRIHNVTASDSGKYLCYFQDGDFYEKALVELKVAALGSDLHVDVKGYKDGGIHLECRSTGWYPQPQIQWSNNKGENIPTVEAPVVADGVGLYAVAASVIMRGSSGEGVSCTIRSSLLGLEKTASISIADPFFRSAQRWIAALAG
Procedure, shortened: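 G115 Vγ9Vδ2 TCR was C-terminally biotinylated and multimerized at a 60:1 ratio onto streptavidin-conjugated AmDex polymers. Serial dilutions from 1 ug/ml to 0.03125 ug/ml were injected over immobilized […] BTN3A1, with murine T22 protein also immobilized.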

[3] = molecular target: extracellular domain of BTN3A1 (Homo sapiens, UniProt O00481); assay: Isothermal titration calorimetry, pAg binding to BTN3A1 extracellular domain; details: ITC at multiple temperatures (25°C, 15°C); 100μM protein, 2mM cHDMAPP
Chain of extracellular domain of BTN3A1 (O00481 30-254 limits assumed): as the sequence (O00481 30-254) above

human Vγ9Vδ2 T cells = type: cell-based
Procedure, shortened: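 Target HEK cells had endogenous BTN3A silenced by shRNA and were transiently re-transfected with BTN3A isoforms or position-351 mutants. Cells were pretreated 2 h at 37°C with anti-CD277 agonist mAb 20.1 or zoledronate, washed extensively, then cocultured 4 h at 37°C with polyclonal Vγ9Vδ2 T cells in complete RPMI with 10 μM monensin and labelled anti-CD107a. Cells were then stained for Vδ2 TCR and read by flow cytometry.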

Chain of BTN3A1 B30.2 charge reversal mutant (H378D, K393D, R412E, R418E, R469E) (O00481 322-513 H408D/K423D/R442E/R448E/R499E): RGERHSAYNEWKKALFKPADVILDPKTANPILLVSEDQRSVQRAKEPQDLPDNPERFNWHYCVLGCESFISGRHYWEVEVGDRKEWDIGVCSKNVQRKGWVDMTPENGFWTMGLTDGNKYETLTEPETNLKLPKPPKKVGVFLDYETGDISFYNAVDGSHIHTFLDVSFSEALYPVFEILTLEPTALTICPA

## C/C(=C\CCP(=O)(O)OP(=O)(O)O)CO [cHDMAPP, hydroxy-methyl-butyl-pyrophosphonate]
[1]
  binding to B30.2 charge reversal mutant: no detectable binding
[2]
  effect of co-injection on G115 AmDex TCR interaction with immobilized BTN3A1: did not alter observed interactions
[3]
  binding to the complete extracellular domain of BTN3A1: unable to detect binding

## O=P(O)(O)C(O)(Cn1ccnc1)P(=O)(O)O [zoledronate, Zoledronic acid monohydrate]
Human Vγ9Vδ2 T cells; BTN3A-silenced cells re-expressing BTN3A1_H351R
  Vγ9Vδ2 T cell stimulation (CD107a): unable to mediate NBP induced stimulation
Human Vγ9Vδ2 T cells; BTN3A-silenced cells re-expressing BTN3A3_R351H
  Vγ9Vδ2 T cell stimulation (CD107a): able to mediate NBP induced stimulation
